Assays:
Type in all cases: functional
NCI-H226 [1] = assay: Cytotoxicity against human NCI-H226 cells by SRB assay
How it was run: (§1)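 NCI-60 panel screen; 5-dose testing giving GI50 per cell line, plus a single 10 µM one-dose test. Method details not given beyond the NCI screen.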

RPMI-8226 = assay: Cytotoxicity against human RPMI8226 cells assessed as cell growth at 0.5 uM by SRB assay; details: read-out: Activity
NCI-H226 [2] = assay: Cytotoxicity against human NCI-H226 cells assessed as cell growth at 0.005 uM by SRB assay; details: read-out: Activity
MDA-MB-468 = assay: Cytotoxicity against human MDA-MB-468 cells assessed as cell growth at 0.005 uM by SRB assay; details: read-out: Activity
UACC-257 = assay: Cytotoxicity against human UACC257 cells by SRB assay; how it was run: as §1
SK-MEL-28 [3] = assay: Cytotoxicity against human SK-MEL-28 cells by SRB assay; how it was run: as §1
[4] = Cytotoxicity against human Hs578T cells assessed as cell growth at 5 uM by SRB assay; details: Hs-578T, read-out: Activity
How it was run: (§2)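 Measured in the NCI-60 human tumour cell line panel using five-dose testing. Growth was recorded at each dose for each cell line, and a GI50 was derived for each line.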

HCC 2998 [5] = assay: Cytotoxicity against human HCC2998 cells assessed as cell growth at 0.05 uM by SRB assay; details: read-out: Activity; how it was run: as §2
TK-10 = assay: Cytotoxicity against human TK10 cells by SRB assay; how it was run: as §1
SF-268 = assay: Cytotoxicity against human SF268 cells assessed as cell growth at 0.5 uM by SRB assay; details: read-out: Activity
SR = assay: Cytotoxicity against human SR cells assessed as cell growth at 0.05 uM by SRB assay; details: read-out: Activity
SK-MEL-2 = assay: Cytotoxicity against human SK-MEL-2 cells assessed as cell growth at 5 uM by SRB assay; details: read-out: Activity
BT-549 = assay: Cytotoxicity against human BT549 cells assessed as cell growth at 50 uM by SRB assay; details: read-out: Activity
OVCAR-5 [6] = assay: Cytotoxicity against human OVCAR5 cells assessed as cell growth at 5 uM by SRB assay; details: read-out: Activity
A549 = assay: Cytotoxicity against human A549/ATCC cells assessed as cell growth at 0.05 uM by SRB assay; details: read-out: Activity
OVCAR-5 [7] = assay: Cytotoxicity against human OVCAR5 cells assessed as cell growth at 0.05 uM by SRB assay; details: read-out: Activity
HL-60(TB) [8] = assay: Cytotoxicity against human HL-60(TB) cells assessed as cell growth at 0.05 uM by SRB assay; details: read-out: Activity; how it was run: as §2
MOLT-4 [9] = assay: Cytotoxicity against human MOLT4 cells assessed as cell growth at 0.005 uM by SRB assay; details: read-out: Activity
HOP-92 [10] = assay: Cytotoxicity against human HOP92 cells by SRB assay; how it was run: as §2
MOLT-4 [11] = assay: Cytotoxicity against human MOLT4 cells assessed as cell growth at 0.05 uM by SRB assay; details: read-out: Activity
NCI-H23 [12] = assay: Cytotoxicity against human NCI-H23 cells assessed as cell growth at 0.5 uM by SRB assay; details: read-out: Activity
OVCAR-8 = assay: Cytotoxicity against human OVCAR8 cells assessed as cell growth at 0.5 uM by SRB assay; details: read-out: Activity
NCI-H460 [13] = assay: Cytotoxicity against human NCI-H460 cells by SRB assay; how it was run: as §1
M14 [14] = assay: Cytotoxicity against human M14 cells assessed as cell growth at 0.5 uM by SRB assay; details: read-out: Activity
CCRF-CEM = assay: Cytotoxicity against human CCRF-CEM cells assessed as cell growth at 0.005 uM by SRB assay; details: read-out: Activity
UO-31 = assay: Cytotoxicity against human UO31 cells assessed as cell growth at 50 uM by SRB assay; details: read-out: Activity
HOP-92 [15] = assay: Cytotoxicity against human HOP92 cells assessed as cell growth at 5 uM by SRB assay; details: read-out: Activity; how it was run: as §2
SF-539 [16] = assay: Cytotoxicity against human SF539 cells assessed as cell growth at 5 uM by SRB assay; details: read-out: Activity
HCC 2998 [17] = assay: Cytotoxicity against human HCC2998 cells assessed as cell growth at 5 uM by SRB assay; details: read-out: Activity; how it was run: as §2
NCI-H460 [18] = assay: Cytotoxicity against human NCI-H460 cells assessed as cell growth at 5 uM by SRB assay; details: read-out: Activity
HCC 2998 [19] = assay: Cytotoxicity against human HCC2998 cells assessed as cell growth at 50 uM by SRB assay; details: read-out: Activity; how it was run: as §2
SF-539 [20] = assay: Cytotoxicity against human SF539 cells assessed as cell growth at 0.5 uM by SRB assay; details: read-out: Activity
HL-60(TB) [21] = assay: Cytotoxicity against human HL-60(TB) cells assessed as cell growth at 5 uM by SRB assay; details: read-out: Activity; how it was run: as §2
SK-MEL-5 = assay: Cytotoxicity against human SK-MEL-5 cells assessed as cell growth at 0.05 uM by SRB assay; details: read-out: Activity
SK-MEL-28 [22] = assay: Cytotoxicity against human SK-MEL-28 cells assessed as cell growth at 0.005 uM by SRB assay; details: read-out: Activity
MCF7 = assay: Cytotoxicity against human MCF7 cells assessed as cell growth at 0.05 uM by SRB assay; details: read-out: Activity
NCI-H23 [23] = assay: Cytotoxicity against human NCI-H23 cells assessed as cell growth at 0.05 uM by SRB assay; details: read-out: Activity
DU-145 = assay: Cytotoxicity against human DU145 cells assessed as cell growth at 0.005 uM by SRB assay; details: read-out: Activity
SK-OV-3 = assay: Cytotoxicity against human SKOV3 cells assessed as cell growth at 0.5 uM by SRB assay; details: read-out: Activity
SF-295 = assay: Cytotoxicity against human SF295 cells assessed as cell growth at 50 uM by SRB assay; details: read-out: Activity
M14 [24] = assay: Cytotoxicity against human M14 cells assessed as cell growth at 50 uM by SRB assay; details: read-out: Activity
NCI-H522 = assay: Cytotoxicity against human NCI-H522 cells assessed as cell growth at 5 uM by SRB assay; details: read-out: Activity
LOX IMVI = assay: Cytotoxicity against human LOXIMVI cells assessed as cell growth at 5 uM by SRB assay; details: read-out: Activity
[25] = read-out: LC50 (the source's name)
[26] = read-out: pLC50 (the source's name) (converted)

Structure (SMILES): COc1cc([C@@H]2c3cc4c(cc3[C@@H](NC(=O)CN3CCN(CCCCCCCCCCN5CCN(CC(=O)N[C@@H]6c7cc8c(cc7[C@@H](c7cc(OC)c(O)c(OC)c7)[C@H]7C(=O)OC[C@@H]76)OCO8)CC5)CC3)[C@H]3COC(=O)[C@H]23)OCO4)cc(OC)c1O
- GI50 (NCI-H226 [1]; read-out: GI50): 0.469 µM
- CC50 (NCI-H226 [1]; [25]): 22.6 µM
- TGI (NCI-H226 [1]; read-out: TGI): 9.32 µM
- GI50 (NCI-H226 [1]; read-out: pGI50 (converted)): 0.468 µM
- CC50 (NCI-H226 [1]; [26]): 22.4 µM
- TGI (NCI-H226 [1]; read-out: pTGI (converted)): 9.33 µM
- growth at 0.5 µM (RPMI-8226): -2%
- growth at 0.005 µM (NCI-H226 [2]): 92%
- growth at 0.005 µM (MDA-MB-468): 95%
- GI50 (UACC-257; read-out: GI50): 0.679 µM
- CC50 (UACC-257; [25]): 2.63 µM
- TGI (UACC-257; read-out: TGI): 1.34 µM
- GI50 (UACC-257; read-out: pGI50 (converted)): 0.676 µM
- CC50 (UACC-257; [26]): 2.63 µM
- TGI (UACC-257; read-out: pTGI (converted)): 1.35 µM
- GI50 (SK-MEL-28 [3]; read-out: GI50): 6.2 µM
- CC50 (SK-MEL-28 [3]; [25]): 29.8 µM
- TGI (SK-MEL-28 [3]; read-out: TGI): 13.6 µM
- GI50 (SK-MEL-28 [3]; read-out: pGI50 (converted)): 6.17 µM
- CC50 (SK-MEL-28 [3]; [26]): 29.5 µM
- TGI (SK-MEL-28 [3]; read-out: pTGI (converted)): 13.5 µM
- growth at 5 µM [4]: 41%
- growth at 0.05 µM (HCC 2998 [5]): 83%
- GI50 (TK-10; read-out: GI50): 1.44 µM
- CC50 (TK-10; [25]): 15.4 µM
- TGI (TK-10; read-out: TGI): 4.57 µM
- GI50 (TK-10; read-out: pGI50 (converted)): 1.45 µM
- CC50 (TK-10; [26]): 15.5 µM
- TGI (TK-10; read-out: pTGI (converted)): 4.57 µM
- growth at 0.5 µM (SF-268): 49%
- growth at 0.05 µM (SR): 85%
- growth at 5 µM (SK-MEL-2): 47%
- growth at 50 µM (BT-549): -26%
- growth at 5 µM (OVCAR-5 [6]): 5%
- growth at 0.05 µM (A549): 29%
- growth at 0.05 µM (OVCAR-5 [7]): 83%
- growth at 0.05 µM (HL-60(TB) [8]): 69%
- growth at 0.005 µM (MOLT-4 [9]): 88%
- GI50 (HOP-92 [10]; read-out: GI50): 0.14 µM
- CC50 (HOP-92 [10]; [25]): > 50 µM
- TGI (HOP-92 [10]; read-out: TGI): 2.58 µM
- GI50 (HOP-92 [10]; read-out: pGI50 (converted)): 0.141 µM
- CC50 (HOP-92 [10]; [26]): > 50.1 µM
- TGI (HOP-92 [10]; read-out: pTGI (converted)): 2.57 µM
- growth at 0.05 µM (MOLT-4 [11]): 67%
- growth at 0.5 µM (NCI-H23 [12]): 25%
- growth at 0.5 µM (OVCAR-8): 51%
- GI50 (NCI-H460 [13]; read-out: GI50): 2.66 µM
- CC50 (NCI-H460 [13]; [25]): 26.9 µM
- TGI (NCI-H460 [13]; read-out: TGI): 9.82 µM
- GI50 (NCI-H460 [13]; read-out: pGI50 (converted)): 2.63 µM
- CC50 (NCI-H460 [13]; [26]): 26.9 µM
- TGI (NCI-H460 [13]; read-out: pTGI (converted)): 9.77 µM
- growth at 0.5 µM (M14 [14]): 65%
- growth at 0.005 µM (CCRF-CEM): 97%
- growth at 50 µM (UO-31): -100%
- growth at 5 µM (HOP-92 [15]): -9%
- growth at 5 µM (SF-539 [16]): -88%
- growth at 5 µM (HCC 2998 [17]): 29%
- growth at 5 µM (NCI-H460 [18]): 33%
- growth at 50 µM (HCC 2998 [19]): -100%
- growth at 0.5 µM (SF-539 [20]): 13%
- growth at 5 µM (HL-60(TB) [21]): -44%
- growth at 0.05 µM (SK-MEL-5): 96%
- growth at 0.005 µM (SK-MEL-28 [22]): 96%
- growth at 0.05 µM (MCF7): 61%
- growth at 0.05 µM (NCI-H23 [23]): 81%
- growth at 0.005 µM (DU-145): 99%
- growth at 0.5 µM (SK-OV-3): 52%
- growth at 50 µM (SF-295): -44%
- growth at 50 µM (M14 [24]): -49%
- growth at 5 µM (NCI-H522): -54%
- growth at 5 µM (LOX IMVI): -80%
